Rows were chosen to be rich in hits. Some 2.5% of all compounds tested hit in one or more screens of this group.
Exocytosis inh – LAMP-1 surface exposure blockers, TALL-104 cells – cell-based, flow cytometry, MLPCN library, primary screen | TALL-104 LAMP-1 surface exposure; cells stimulated with thapsigargin and PMA | inhibition, % at 10 µM | 360,000 compounds, 0.66% hits | AID 651702, 2012;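 active = inhibition above about 55%, limit read from the data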
MC4R antag cAMP – MC4R antagonists of cAMP signaling, primary screen, cell-based, TR-FRET, antagonist arm of biased-ligand search; 360,000 compounds, 0.48% hits; AID 540295, 2011; inhibition, % at 6.5 µM; MC4R-expressing cells, MTII-stimulated cAMP, LANCE TR-FRET; Melanocortin receptor 4 (Homo sapiens), P32245;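 active = inhibition above its plate's cutoff, the mean of tested wells on that plate plus 3 SD, cut at about 29% in these data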
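Material – human MC4R-expressing U2OS cells · Repeats – no replicates · Detection – TR-FRET with Eu-cAMP and labeled anti-cAMP, 671 nm · Times – compound 30 min, challenge 1 h, detection 1 h · Compound – single nominal compound dose of 6.5 µM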
NTR1 ag – agonists of human NTR1, primary screen, imaging, U2OS cells, beta-arrestin-GFP, high content; Neurotensin receptor type 1 (Homo sapiens), P30989; NTR1-U2OS beta-arrestin-GFP spot imaging, agonist mode; activation, % at 20 µM; 330,000 compounds, 0.17% hits; AID 493036, 2011;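 active = activation at or above 40% of the spot to cytoplasm intensity ratio, with at least 20 cells analyzed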
MC4R barr agon – MC4R agonists recruiting beta-arrestin, primary screen, cell-based, luminescence, agonist arm of biased-ligand search | Melanocortin receptor 4 (Homo sapiens), P32245 | U2OS MC4R beta-arrestin complementation; percent of melanotan II response, DMSO zero | activation, % at 8.9 µM | 360,000 compounds, 0.98% hits;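 active = activation above a per-plate cutoff, the mean activation of sample wells on that plate plus 3 SD, cut at about 8% in these data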
Bfl-1 A1 inh – caspase 3/7 activation in MEF A1-2A-BIM cells, primary screen, A1 inhibitor project, cell-based, luminescence, HTS; AID 2462, 2010; 330,000 compounds, 0.066% hits; caspase activation, % (test concentration not listed); Caspase-Glo 3/7 luminescence, 3 h; percent of clofoctol response, vehicle zero;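 active = over half of replicate activation scores above 10%, or exactly half above 10 with the replicate mean above 10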
HGIII-sPLA2 inh – human group III sPLA2 inhibitors, primary screen, biochemical, QFRET, BODIPY PC-A2 liposome substrate. QFRET BODIPY PC-A2 liposome hydrolysis, fluorescence. 370,000 compounds, 0.56% hits. inhibition, % at 12.2 µM. Group 3 secretory phospholipase A2 (Homo sapiens), Q9NZ20. AID 743126, 2013;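 active = inhibition above mean plus 3 SD of compounds lying within the high and low control bounds, cut at about 19% in these data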
Target sequence (Q9NZ20 whole entry, looked up): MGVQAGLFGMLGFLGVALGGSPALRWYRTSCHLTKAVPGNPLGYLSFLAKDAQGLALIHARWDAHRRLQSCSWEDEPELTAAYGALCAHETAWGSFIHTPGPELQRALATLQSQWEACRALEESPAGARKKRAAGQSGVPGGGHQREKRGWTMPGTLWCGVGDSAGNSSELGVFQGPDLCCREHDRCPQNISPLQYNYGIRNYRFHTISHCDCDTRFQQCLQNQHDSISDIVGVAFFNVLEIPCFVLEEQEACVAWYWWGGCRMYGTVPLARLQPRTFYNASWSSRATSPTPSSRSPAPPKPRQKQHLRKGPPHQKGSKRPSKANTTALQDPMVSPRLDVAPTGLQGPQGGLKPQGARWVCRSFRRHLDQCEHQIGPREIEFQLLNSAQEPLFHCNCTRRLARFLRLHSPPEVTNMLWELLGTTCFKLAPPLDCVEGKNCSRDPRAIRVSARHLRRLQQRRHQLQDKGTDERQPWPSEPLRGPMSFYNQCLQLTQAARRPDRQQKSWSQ
Exocytosis CP01 – inhibitors of lytic granule exocytosis, confirmation, TALL-104 cells, flow cytometry, Cherry Pick01. shares compounds with Exocytosis inh. LAMP-1 externalization; stimulated with PMA plus thapsigargin. inhibition, % at 10 µM. 1,500 compounds, 11% hits; in the data active = inhibition above about 60%
Of the large screens only hits and unclear results are named; the others gave an inactive call (follow-up assays come after a bar, where shown).

COC(=O)C(Cc1c[nH]c2ccccc12)NC(=O)c1ccc2nc[nH]c2c1 (stereo unspecified)	none (no result: Bfl-1 A1 inh)
CCCS(=O)(=O)Nc1ccc(Nc2c3ccccc3nc3ccccc23)c(OC)c1	Exocytosis inh 77.6 (no result: NTR1 ag, Bfl-1 A1 inh) | Exocytosis CP01 88.6
C#CCOCCOCCOCCNc1nc(N2CCN(C(=O)CCCCCCCCCCNC(=O)[C@H](CCCCN)n3cc(C)nn3)CC2)nc(N2CCN(C(=O)CCCCCCCCCCNC(=O)[C@@H]([C@H](C)O)n3cc(C)nn3)CC2)n1	none (no result: HGIII-sPLA2 inh)
C=CCN=C1NC(c2ccc(C(F)(F)F)cc2)C(C(=O)OC)=C(C)N1Cc1ccccc1C(F)(F)F (stereo unspecified)	none (no result: Exocytosis inh, MC4R antag cAMP, NTR1 ag, MC4R barr agon, Bfl-1 A1 inh)
Cc1ccccc1CN1CCCCC(NC(=O)c2ccc(F)cc2F)C1=O (stereo unspecified)	none (no result: Exocytosis inh, MC4R antag cAMP, NTR1 ag, MC4R barr agon, Bfl-1 A1 inh)
C[C@H]1[C@@H](OC(=O)Nc2ccc(Br)cc2)CC[C@@]23CCCN2C(=O)CCC[C@@H]13	none (no result: Exocytosis inh, MC4R antag cAMP, NTR1 ag, MC4R barr agon, Bfl-1 A1 inh)
COC(=O)C(C)Sc1nc2c(c(-c3ccc(OC)cc3)c1C#N)-c1ccccc1C2=O (stereo unspecified)	none
Cc1ccc(S(=O)(=O)N(C)[C@H]2C[C@H]3c4cc(N5CCOCC5)ccc4CCN3C[C@H]2[C@H](C)O)cc1	none (no result: Exocytosis inh, MC4R antag cAMP, NTR1 ag, MC4R barr agon, Bfl-1 A1 inh)
CCCCn1c(-c2nonc2NC(=O)c2ccccc2Cl)nc2ccccc21	Exocytosis inh 77 (no result: NTR1 ag, Bfl-1 A1 inh) | Exocytosis CP01 inactive
CNS(=O)(=O)c1cccc(C(=O)OC2CCOC2=O)c1 (stereo unspecified)	none
CCOc1ccccc1C(=O)Nc1ccc(C(=O)c2ccccc2)cc1	Exocytosis inh 60.3 | Exocytosis CP01 inactive
CC1=C(C)CS(=O)N(S(=O)(=O)c2ccc(Cl)cc2)C1 (stereo unspecified)	Exocytosis inh 64 | Exocytosis CP01 94
C=CCC1S/C(=N/N=C/c2cccs2)NC1=O (stereo unspecified)	none
CN1CCN(C(=O)OCCOCCOC(=O)N2CCN(C)CC2)CC1	Exocytosis inh 60.2 (no result: NTR1 ag, Bfl-1 A1 inh) | Exocytosis CP01 inactive
COc1ccc(CN2CCC(CNC(=O)NC3CCCC3)CC2)cc1	none (no result: Exocytosis inh, MC4R antag cAMP, NTR1 ag, MC4R barr agon, Bfl-1 A1 inh)
OC(COC(c1ccccc1)c1ccccc1)CN1CCN(c2cccc(Cl)c2)CC1 (stereo unspecified)	Exocytosis inh 68 | Exocytosis CP01 inactive
Cc1ccc(-n2c(Cc3cccs3)nnc2SCc2ccc(Br)cc2)cc1	none (no result: Exocytosis inh, MC4R antag cAMP, NTR1 ag, MC4R barr agon, Bfl-1 A1 inh)
COc1ccc(OC)c(NC(=O)c2cccc3c2C(=O)N(C2CCCCC2)C3)c1	Exocytosis inh 78.3 | Exocytosis CP01 inactive
O=C(OC1CCOC1=O)c1ccccc1C(=O)c1ccc(Cl)c([N+](=O)[O-])c1 (stereo unspecified)	none (no result: HGIII-sPLA2 inh)
COc1ccc(C(=O)CSc2cc(C)nc(SCC(=O)c3ccc(C)cc3)n2)cc1	Exocytosis inh 56 | Exocytosis CP01 inactive
CCOc1cc(CNCc2ccccc2)ccc1OCc1ccc(Cl)cc1	Exocytosis inh 90.4 | Exocytosis CP01 inactive
CSc1scc2c1-c1nc(SCC(=O)C(C)(C)C)ncc1CC2	Exocytosis inh 73.8 | Exocytosis CP01 inactive
O=C(CC(Sc1ccc(Br)cc1)C(=O)O)c1ccc(F)cc1 (stereo unspecified)	Exocytosis inh 69 | Exocytosis CP01 inactive
COCC#Cc1ccc(CC[C@H]2O[C@H]3CC[C@@H](CO)O[C@H]3C[C@H]2n2cc(C(C)(C)O)nn2)cc1	none (no result: Exocytosis inh, MC4R antag cAMP, NTR1 ag, MC4R barr agon, Bfl-1 A1 inh)
COc1ccccc1C1CCN(Cc2ccc(Cl)cc2Cl)CC1	none
CCN(CC)S(=O)(=O)c1ccc(C(=O)/C=C/c2ccc(-c3ccc([N+](=O)[O-])cc3)o2)cc1	none
O=C(Nc1ccccc1-c1nc2ccccc2s1)c1ccco1	Exocytosis inh 70.7 | Exocytosis CP01 inactive
N=c1c(C(=O)NCc2ccccc2)cc2c(=O)n3ccccc3nc2n1Cc1ccco1	none
CC1CCCC(NC(=O)COC(=O)COc2ccc(Br)cc2)C1C (stereo unspecified)	none

Screens (PubChem)
